High-throughput results (PubChem)
SUMO1 PPI mod: modulators of SUMO1 protein-protein interactions, primary screen, biochemical, uHTS; 360,000 compounds, 0.33% hits; AID 602429, 2012; SUMO1 binding to a labelled peptide, TR-FRET, 1 h; inhibition, % at 20 µM; in the data active = inhibition above about 37%
DNMT1 block: human DNMT1 methyltransferase inhibitors, primary screen, biochemical, molecular beacon, fluorescence, HinP1I cleavage, uHTS; inhibition (reported as % activation of signal), % at 10 µM; 360,000 compounds, 0.83% hits
Rpn11 block: Rpn11 (PSMD14) deubiquitinase inhibitors, primary screen, biochemical, fluorescence polarization, uHTS. 26S proteasome non-ATPase regulatory subunit 14 (Homo sapiens), O00487. human 26S proteasome, Ub4-pepOG fluorescence polarization; 20S core pre-blocked with epoxomicin. inhibition, % at 20 µM. 360,000 compounds, 0.59% hits. AID 588493, 2011;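 active = inhibition at 20 µM, scaled to each plate's controls, above about 33%, limit read from the data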
SKN-1 block: suppressors of acrylamide-induced Pgst-4::GFP reporter in worms, primary screen, SKN-1 inhibitor project, whole organism, uHTS, GFP/RFP fluorescence ratio, strain VP596 | C. elegans VP596 Pgst-4::GFP/RFP ratio, 24 h | inhibition, % at 21.8 µM | 360,000 compounds, 0.49% hits | AID 624304, 2012;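 active = interference check ratio from 0.5 to 1.5 plus GFP to RFP signal ratio inhibition reaching or exceeding a fixed threshold, cut at about 30% in these data, passing the limit was not always enough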
MT1-MMP act inh: blockers of MT1-MMP proenzyme processing, primary screen, HT1080 RFP-PRO-GFP cells, GFP/RFP fluorescence; Matrix metalloproteinase-14 (Homo sapiens), P50281; GFP/RFP ratio fluorescence, overnight; percent of plate control window, DMSO zero; GFP/RFP ratio change, % at 20 µM; 360,000 compounds, 0.061% hits; AID 651647, 2012;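 active = GFP/RFP ratio change of at least 30% with cell ATP level not reduced by more than half and red fluorescence within 50% of control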
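Read-out: GFP/RFP fluorescence ratio; Test system: RFP-PRO-GFP reporter HT1080 cells; Compound dosing: single-point 20 µM compound, 1% DMSO; Times: overnight compound exposure at 37 °C.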
CSN deneddyl inh: inhibitors of CSN-mediated cullin deneddylation, primary screen, biochemical, fluorescence polarization, uHTS. COP9 signalosome complex subunit 5 (Homo sapiens), Q92905. Purified CSN, SCF-Nedd8-OG deneddylation. inhibition, % at 12.5 µM. 360,000 compounds, 0.38% hits. AID 651999, 2013;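 active = pattern-corrected inhibition above about 35%, with an unprinted fluorescence ratio check between 0.5 and 1.5, limit read from the data, passing the limit was not always enough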
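Assay system: purified human Csn5 enzyme expressed in HEK293T cells; measure: % inhibition; also added: SCFSkp2-Nedd8OG substrate at 10 nM final; technique: fluorescence polarization; times: reaction 90 min, room temperature; medium: Tris buffer pH 7.5, NaCl, DTT, Tween-20, trehalose, ovalbumin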
DNMT1 interf DR: spectral interference with molecular beacon fluorescence, dose response, artefact control for DNMT1 inhibitor project, biochemical, fluorescent molecular beacon | shares compounds with DNMT1 block | spectral interference counter-screen | IC50, µM | 200 tested, under 10 active; call rule not given here
DNMT1 confirm: DNMT1 methyltransferase inhibitor retest, confirmation, biochemical, molecular beacon, fluorescence, single concentration; shares compounds with DNMT1 block; DNMT1 molecular beacon HinP1I cleavage; inhibition, % at 10 µM; 2,300 compounds, 8% hits;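 active = average inhibition of at least 30% in the single-concentration confirmation test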
DNMT1 interf: beacon fluorescence artifact counter-screen. AID 602387. DNMT1 molecular beacon spectral interference counterscreen, fluorescence 485/520. shares compounds with DNMT1 block. 2,300 compounds, 1% hits. activation (fluorescence interference), % at 10 µM;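 active = activation of at least 30% at 10 µM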;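 note: DNMT1 catalytic domain with a HinP1I cleavage step and a FAM/dabcyl DNA beacon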
Rpn11 inh conf: Rpn11 (PSMD14) deubiquitinase inhibitors, confirmation, biochemical, fluorescence polarization, single concentration | purified human 26S proteasome, Ub4-pepOG fluorescence polarization; proteasome pretreated with epoxomicin | 1,900 compounds, 29% hits | inhibition, % at 20 µM | shares compounds with Rpn11 block; in the data active = inhibition above about 40%
MMP-2 counter-1: MMP-2 enzyme inhibition, confirmation, counter-screen for RPN11 inhibitor project, biochemical, fluorescence, single concentration. shares compounds with Rpn11 block. recombinant MMP-2, FRET peptide cleavage fluorescence. inhibition, % at 20 µM. 1,900 compounds, 4% hits. AID 602330, 2012; in the data active = inhibition above about 40%;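 note: human MMP-2 activated beforehand with APMA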
Thrombin FP: bovine thrombin protease inhibition, confirmation, counter-screen for Rpn11 inhibitor project, biochemical, fluorescence polarization, single concentration | shares compounds with Rpn11 block | bovine thrombin cleavage of Ub4-pepOG | inhibition, % at 20 µM | 1,900 compounds, 13% hits;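 active = mean inhibition at least 40% at 20 µM, or signal 3 deviations below plate average, so some actives read negative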
CSN deneddyl val: Csn5 deneddylation inhibitors, confirmation, biochemical, fluorescence polarization, single concentration, SCF-Nedd8OG substrate | Csn5 deneddylation of SCF-Nedd8OG, 90 min | shares compounds with CSN deneddyl inh | 540 compounds, 62% hits | inhibition, % at 16.6 µM
MMP-2 counter-2: MMP-2 protease inhibition counter-screen, confirmation, counter-screen for CSN deneddylation inhibitor project, biochemical, fluorescence, single concentration; shares compounds with CSN deneddyl inh; recombinant MMP-2, FRET substrate fluorescence, 60 min; inhibition, % at 16.6 µM; 540 compounds, 33% hits; AID 720655, 2013;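 active = corrected plate-normalized z-score of 5 or more, or -5 or less, or inhibition of 15% or more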
Thrombin cntr: blocks bovine thrombin in a CSN deneddylation counter-screen; shares compounds with CSN deneddyl inh; bovine thrombin cleavage of Ub4-pepOG, fluorescence polarization; 540 compounds, 49% hits; inhibition, % at 16.6 µM;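 active = inhibition at or above a set limit, with a fluorescence interference ratio between 0.5 and a set maximum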
Each line names hits and unclear results; the compound was inactive in the other large screens (follow-up assays come after a bar, where shown). Most compounds without a hit are left out; they make up all but 2.3% or so of the library. Cut-off read from the data, not from the text of the source, unless noted: active = inhibition above about 50%; inactive = the rest.

O=C(Nc1cccc2c1CCCC2)c1cc(C2CCCCN2S(=O)(=O)c2cccs2)on1 (stereo not drawn)	none
O=C1/C(=C/c2ccco2)Oc2c1ccc(O)c2CN1CCCCC1	DNMT1 block 78.8, CSN deneddyl inh 42.1 | DNMT1 confirm inactive | DNMT1 interf inactive | MMP-2 counter-2 inactive | Thrombin cntr inactive
CCNc1ccc(Br)cc(C(=O)/C=C/c2ccc3c(c2)OCO3)c1=O	DNMT1 block 89.3, Rpn11 block 70.6, CSN deneddyl inh 47.4 | DNMT1 confirm inactive | DNMT1 interf inactive | Rpn11 inh conf inactive | MMP-2 counter-1 inactive | Thrombin FP inactive | CSN deneddyl val 70.8 | MMP-2 counter-2 inactive | Thrombin cntr 24.1
CCNC(=O)N(C)c1c(CC)nc2ccc(C(=O)N3CCN(C(C)=O)CC3)cn12	none
CCOC(=O)c1sc2nc3c(SCC(=O)O)cc(C(=O)c4ccccc4O)cn3c(=O)c2c1C	SUMO1 PPI mod 102, DNMT1 block 186, Rpn11 block 100, CSN deneddyl inh 47 | DNMT1 interf DR inactive | DNMT1 confirm 60 | DNMT1 interf inactive | Rpn11 inh conf 45 | MMP-2 counter-1 inactive | Thrombin FP active | CSN deneddyl val 109 | MMP-2 counter-2 22 | Thrombin cntr inactive
